Data published in ChEMBL document CHEMBL1138882, “The design, synthesis, and evaluation of organ-specific iron chelators” (J Med Chem, 2006).

Assays:
Rattus norvegicus [1] = experiment: Drug level in Sprague-Dawley rat kidney at 300 umol/kg, sc after 0.5 hrs; assay type: ADME, organism-based; conditions: in vivo
Outline: (§1)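 Kidney level after single sc 300 μmol/kg monosodium salt in male Sprague-Dawley rats (250–350 g), n = 3 per time point. Water homogenate (1:2 w/v), methanol protein precipitation, 0.2 μm filtration, RP amide C16 HPLC with UV at 310 nm; linear range 1–1000 μM; reported as nmol/g wet weight, mean.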

Rattus norvegicus [2] = experiment: Drug level in Sprague-Dawley rat heart at 300 umol/kg, sc after 0.5 hrs; assay type: ADME, organism-based; conditions: in vivo
Outline: (§2)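 Heart drug level: male Sprague-Dawley rats (250–350 g), single sc injection of monosodium salt, 300 μmol/kg; CO2 euthanasia at set times (n = 3 per time point). Tissue homogenized in water 1:2 (w/v), proteins precipitated with 3 vol CH3OH at −20 °C 20 min, filtered; reversed-phase HPLC, UV 310 nm, calibration-curve quantitation; nmol/g wet weight, mean.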

Rattus norvegicus [3] = experiment: Toxicity in Sprague-Dawley rat at 384 umol/kg, po; assay type: organism-based; conditions: in vivo
Outline: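 Male Sprague-Dawley rats (250–300 g), fasted overnight, gavaged once daily at 384 μmol/kg/d for up to 10 d; fed ~3 h post-dose for 5 h, then fasted. Age-matched controls; monitored at least three times daily, moribund animals euthanized; survivors sacrificed one day after last dose for histopathology.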

[4] = Partition coefficient, log P of the compound; assay type: physicochemical; conditions: octanol/water
Outline: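 Shake-flask direct partition between octanol and TRIS buffer, pH 7.4; expressed as log of the fraction in the octanol layer (log P_app).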

Monkey = experiment: Iron clearing efficiency in monkey at 150 umol/kg; assay type: functional, Sapajus apella
Outline: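 Cebus apella monkeys (3.5–4 kg) iron-overloaded with iv iron dextran (~500 mg Fe/kg), ≥60 d before use; single po 150 μmol/kg (monosodium salt or 40% Cremophor RH-40/water). Feces and urine collected every 24 h, 4 d before to 5 d after dosing; iron by flame AAS. ICE = 2-day post-drug output minus 4-day pre-drug mean, over theoretical (2:1 complex), percent; mean ± SEM.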

Rattus norvegicus [5] = experiment: Iron clearing efficiency in Sprague-Dawley rat at 300 umol/kg, po; assay type: functional
Outline: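 Bile-duct-cannulated, non-iron-overloaded male Sprague-Dawley rats (400–450 g) given single oral dose, 150 or 300 μmol/kg, as water solution, in 40% Cremophor RH-40/water, or monosodium salt. Bile every 3 h up to 48 h, urine every 24 h; iron by flame AAS. Efficiency = (treated minus control iron excretion)/theoretical output (2:1 complex), percent; mean ± SEM.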

Rattus norvegicus [6] = experiment: Drug level in Sprague-Dawley rat pancreas at 300 umol/kg, sc after 1 hr; assay type: ADME, organism-based; conditions: in vivo
Outline: (§3)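 Pancreas concentration: single sc 300 μmol/kg (monosodium salt) to male Sprague-Dawley rats (250–350 g), three rats per time point, CO2 euthanasia. Tissue homogenate in water (1:2 w/v), CH3OH protein precipitation, filtration, RP HPLC with 310 nm UV detection; nmol/g wet weight, mean.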

Rattus norvegicus [7] = experiment: Drug level in Sprague-Dawley rat liver at 300 umol/kg, sc after 0.5 hrs; assay type: ADME, organism-based; conditions: in vivo
Outline: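 Liver sampled from male Sprague-Dawley rats (250–350 g) given one sc dose, 300 μmol/kg, as monosodium salt; n = 3 per time point. Homogenized in water, methanol-precipitated, filtered, analysed by HPLC-UV at 310 nm against calibration curves; nmol compound per g wet weight, mean; O-demethylated metabolite also measured.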

[8] = (§4) Drug level in Sprague-Dawley rat plasma at 300 umol/kg, sc after 0.5 hrs; assay type: ADME, organism-based; conditions: Sprague-Dawley, plasma, 300 umol/kg
Outline: (§5)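 Plasma: male Sprague-Dawley rats (250–350 g) dosed sc once at 300 μmol/kg as monosodium salt; blood by cardiac puncture into sodium citrate, centrifuged; methanol deproteinization, filtered, HPLC-UV 310 nm, detection limit 0.5 μM; μM, mean of n = 3 per time point.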

Rattus norvegicus [9] = experiment: Drug level in Sprague-Dawley rat pancreas at 300 umol/kg, sc after 4 hrs; assay type: ADME, organism-based; conditions: in vivo; outline: as §3
Rattus norvegicus [10] = experiment: Drug level in Sprague-Dawley rat heart at 300 umol/kg, sc after 4 hrs; assay type: ADME, organism-based; conditions: in vivo; outline: as §2
[11] = Drug level in Sprague-Dawley rat plasma at 300 umol/kg, sc after 2 hrs; assay type: ADME, organism-based; outline: as §5
Rattus norvegicus [12] = experiment: Drug level in Sprague-Dawley rat heart at 300 umol/kg, sc after 8 hrs; assay type: ADME, organism-based; conditions: in vivo; outline: as §2
Rattus norvegicus [13] = experiment: as §4; assay type: ADME, organism-based; conditions: in vivo, 0.5 h; outline: as §5
Rattus norvegicus [14] = experiment: Drug level in Sprague-Dawley rat kidney at 300 umol/kg, sc after 1 hr; assay type: ADME, organism-based; conditions: in vivo; outline: as §1

SMILES | Drug uptake (Rattus norvegicus [1]) | Drug uptake (Rattus norvegicus [2]) | Activity (Rattus norvegicus [3]) | logP [4] | Activity (Monkey) | Activity (Rattus norvegicus [5]) | Drug uptake (Rattus norvegicus [6]) | Drug uptake (Rattus norvegicus [7]) | concentration at 0.5 h [8] | Drug uptake (Rattus norvegicus [9]) | Drug uptake (Rattus norvegicus [10]) | concentration at 2 h [11] | Drug uptake (Rattus norvegicus [12]) | Cp (Rattus norvegicus [13]) | Drug uptake (Rattus norvegicus [14])
O=C(O)[C@H]1CSC(c2cc(O)ccc2O)=N1 | 629 nmol/g | 42 nmol/g | Non-toxic | -1.52 | 1.8% | – | – | – | – | – | – | – | – | – | –
COc1ccc(C2=N[C@@H](C(=O)O)CS2)c(O)c1 | – | – | Non-toxic | – | 16.2% | 11.6% | – | – | – | – | – | – | – | – | –
COc1ccc(O)c(C2=N[C@@](C)(C(=O)O)CS2)c1 | – | 208 nmol/g | Toxic | -0.61 | 18.9% | 6.3% | 153 nmol/g | 382 nmol/g | 803 µM | – | – | – | – | – | –
COc1ccc(O)c(C2=N[C@@H](C(=O)O)CS2)c1 | – | 380 nmol/g | Non-toxic | -0.81 | 12% | 8.9% | – | 564 nmol/g | – | 45 nmol/g | 61 nmol/g | – | – | – | –
O=C(O)[C@H]1CSC(c2ccc(O)cc2O)=N1 | 667 nmol/g | – | Non-toxic | – | 4.2% | 2.9% | – | – | 209 µM | – | – | 5 µM | – | – | –
COc1ccc(C2=N[C@@H](C(=O)O)CS2)c(O)c1OC | – | 185 nmol/g | Non-toxic | -1.28 | 12.4% | 11.9% | – | – | – | – | – | – | – | – | –
COc1ccc(C2=N[C@@](C)(C(=O)O)CS2)c(O)c1 | 282 nmol/g | – | Toxic | – | 24.4% | 6.6% | – | – | – | – | – | – | – | – | –
COc1ccc(C2=N[C@@](C)(C(=O)O)CS2)c(O)c1OC | 1375 nmol/g | 259 nmol/g | Toxic | -0.95 | – | 16.6% | – | 924 nmol/g | – | – | – | – | 3 nmol/g | 907 µM | –
C[C@]1(C(=O)O)CSC(c2cc(O)ccc2O)=N1 | 1216 nmol/g | – | Non-toxic | -1.14 | 12.6% | 1% | – | – | – | – | – | – | – | – | –
C[C@]1(C(=O)O)CSC(c2ccc(O)cc2O)=N1 [DEFERITRIN] | 361 nmol/g | – | Non-toxic | – | 16.8% | 1.1% | – | 124 nmol/g | 92 µM | – | – | 13 µM | – | – | 179 nmol/g
